≈ marks a conversion by molar mass, not a printed value. Calls of active or inactive are those of the source.

The text below walks through data of ChEMBL document CHEMBL2203068, “Antibacterial butenolides from the Korean tunicate Pseudodistoma antinboja” (2012).

Assay [1] concerns Staphylococcus aureus. Kind of assay: Antimicrobial activity against methicillin-sensitive Staphylococcus aureus CCARM 0027 incubated for 24 hrs by microtiter broth dilution method. It counts as functional. The following applies: CCARM 0027, 24 h. In outline:
(§1)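 Two-fold serial dilutions of compound in DMSO were made in Mueller Hinton broth in 96-well microtiter plates, with 0.64% DMSO final. Each well was inoculated with an overnight bacterial culture at 5 × 10⁵ cfu/mL and incubated at 37 °C for 24 h. MIC was the lowest concentration showing no visible growth.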
In general terms: In broth dilution the organism is exposed to a series of concentrations in liquid medium.

In assay [2] the test system is Staphylococcus aureus. Kind of assay: Antimicrobial activity against methicillin-sensitive Staphylococcus aureus CCARM 0204 incubated for 24 hrs by microtiter broth dilution method. It counts as functional. The following applies: CCARM 0204, 24 h. In outline: as §1
Assay [3] deals with Staphylococcus aureus. Briefly: Antimicrobial activity against methicillin-sensitive Staphylococcus aureus CCARM 0205 incubated for 24 hrs by microtiter broth dilution method. The class given is functional. As to conditions: CCARM 0205, 24 h. In outline: as §1
For assay [4], the system named is Staphylococcus aureus. Briefly: Antimicrobial activity against methicillin-sensitive Staphylococcus aureus CCARM 3640 incubated for 24 hrs by microtiter broth dilution method. The following applies: CCARM 3640, 24 h. The class given is functional. In outline:
as §1

Assay [5] concerns Staphylococcus aureus. Kind of assay: Antimicrobial activity against methicillin-resistant Staphylococcus aureus CCARM 3089 incubated for 24 hrs by microtiter broth dilution method. It counts as functional. As to conditions: CCARM 3089, 24 h. In outline: as §1
The subject of assay [6] is Staphylococcus aureus. Kind of assay: Antimicrobial activity against methicillin-resistant Staphylococcus aureus CCARM 3090 incubated for 24 hrs by microtiter broth dilution method. The class given is functional. As to conditions: CCARM 3090, 24 h. In short, it runs like this:
as §1

Assay [7] concerns Staphylococcus aureus. Kind of assay: Antimicrobial activity against methicillin-resistant Staphylococcus aureus CCARM 3634 incubated for 24 hrs by microtiter broth dilution method. The class given is functional. As to conditions: CCARM 3634, 24 h. In short, it runs like this:
as §1

Assay [8] deals with Staphylococcus aureus. Briefly: Antimicrobial activity against methicillin-resistant Staphylococcus aureus CCARM 3635 incubated for 24 hrs by microtiter broth dilution method. It counts as functional. As to conditions: CCARM 3635, 24 h. In outline: as §1
For another assay, the system named is Klebsiella pneumoniae. Kind of assay: Antimicrobial activity against Klebsiella pneumoniae ATCC 4352 incubated for 24 hrs by microtiter broth dilution method. It counts as functional, organism-based. In short, it runs like this: (§2)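 Two-fold serial dilutions of compounds in DMSO were added to Mueller Hinton broth in 96-well microtiter plates (final 0.64% DMSO). Wells were inoculated with overnight bacterial culture at 5 × 10⁵ cfu/mL and incubated at 37 °C for 24 h. The MIC was the lowest concentration with no visible growth.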

The test system of the next assay is Salmonella typhimurium. Briefly: Antimicrobial activity against Salmonella typhimurium ATCC 14028 incubated for 24 hrs by microtiter broth dilution method. The class given is functional, organism-based. As to conditions: Salmonella enterica subsp. enterica serovar Typhimurium. In outline:
as §2

The test system of the next assay is Escherichia coli. Briefly: Antimicrobial activity against Escherichia coli ATCC 11775 incubated for 24 hrs by microtiter broth dilution method. It counts as functional, organism-based. In outline: as §2
For assay [9], the system named is Staphylococcus aureus. Kind of assay: Antimicrobial activity against Staphylococcus aureus ATCC 6538 incubated for 24 hrs by microtiter broth dilution method. It counts as functional. In outline:
as §2

Assay [10] has as its system Staphylococcus epidermidis. Briefly: Antimicrobial activity against Staphylococcus epidermidis ATCC 12228 incubated for 24 hrs by microtiter broth dilution method. It counts as functional. In short, it runs like this: as §2
A further assay relates to Kocuria rhizophila. Kind of assay: Antimicrobial activity against Kocuria rhizophila ATCC 9341 incubated for 24 hrs by microtiter broth dilution method. It counts as functional. In outline:
as §2

For the next assay, the system named is Bacillus subtilis. Kind of assay: Antimicrobial activity against Bacillus subtilis ATCC 6633 incubated for 24 hrs by microtiter broth dilution method. It counts as functional. In short, it runs like this:
as §2

In the case of `CC12C[C@@]34C=CC(=O)[C@@](C)(CCC(=O)Nc5c(O)ccc(C(=O)O)c5O)C3[C@H](CC1C4)O2` (stereo not given in full) [PLATENSIMYCIN], the MIC came out at 4 µg/mL (≈ 9.06 µM) with Staphylococcus aureus [1]; 4 µg/mL (≈ 9.06 µM) in the assay on Staphylococcus aureus [2]; 4 µg/mL (≈ 9.06 µM) in the assay with Staphylococcus aureus [3]; 8 µg/mL (≈ 18.1 µM) in the assay with Staphylococcus aureus [4]; 8 µg/mL (≈ 18.1 µM) in the assay on Staphylococcus aureus [5]; 8 µg/mL (≈ 18.1 µM) against Staphylococcus aureus [6]. For the same molecule, the minimum inhibitory concentration (MIC) with Staphylococcus aureus [7] and against Staphylococcus aureus [8] was 8 µg/mL (≈ 18.1 µM) each time.

In the case of `O=C1C=C(c2cc(Br)c(O)c(Br)c2)/C(=C/c2cc(Br)c(O)c(Br)c2)O1` [RUBROLIDE A], the MIC result with Klebsiella pneumoniae, in the assay on Salmonella typhimurium and in the assay with Escherichia coli was “inactive” throughout. For the same molecule, the MIC in the assay with Staphylococcus aureus [9] (ATCC 6538, 24 h) worked out at 3.1 µg/mL (≈ 5.2 µM); in [10] (ATCC 12228, 24 h), 1.6 µg/mL (≈ 2.69 µM); against Kocuria rhizophila (ATCC 9341, 24 h), 1.6 µg/mL (≈ 2.69 µM); in the assay on Bacillus subtilis (ATCC 6633, 24 h) it was 1.6 µg/mL (≈ 2.69 µM); against Staphylococcus aureus [1] it was 4 µg/mL (≈ 6.71 µM); against Staphylococcus aureus [2] it was 4 µg/mL (≈ 6.71 µM). For the same molecule, the MIC with Staphylococcus aureus [3] is 4 µg/mL (≈ 6.71 µM); against Staphylococcus aureus [4] it was 8 µg/mL (≈ 13.4 µM); in the assay with Staphylococcus aureus [5], 8 µg/mL (≈ 13.4 µM); with Staphylococcus aureus [6], 8 µg/mL (≈ 13.4 µM); in the assay with Staphylococcus aureus [7], 8 µg/mL (≈ 13.4 µM); against Staphylococcus aureus [8], 8 µg/mL (≈ 13.4 µM).

Turning to `O=C1C=C(c2ccc(O)c(Br)c2)/C(=C/c2cc(Br)c(O)c(Br)c2)O1` [RUBROLIDE J], the MIC entry in the assay on Klebsiella pneumoniae, with Salmonella typhimurium and in the assay on Escherichia coli was “inactive” each time. Besides, the MIC in the assay on Staphylococcus aureus [9] (ATCC 6538, 24 h) stood at 3.1 µg/mL (≈ 6 µM); in assay [10] (ATCC 12228, 24 h), 0.8 µg/mL (≈ 1.55 µM); against Kocuria rhizophila (ATCC 9341, 24 h) it was 6.3 µg/mL (≈ 12.2 µM); in the assay on Bacillus subtilis (ATCC 6633, 24 h) it was 1.6 µg/mL (≈ 3.09 µM); against Staphylococcus aureus [1] it was 2 µg/mL (≈ 3.87 µM); in the assay with Staphylococcus aureus [2], 2 µg/mL (≈ 3.87 µM). The MIC in the assay on Staphylococcus aureus [3] turned out to be 1 µg/mL (≈ 1.93 µM); with Staphylococcus aureus [4], 2 µg/mL (≈ 3.87 µM); in the assay on Staphylococcus aureus [5] it was 4 µg/mL (≈ 7.74 µM); in the assay on Staphylococcus aureus [6], 2 µg/mL (≈ 3.87 µM); in the assay on Staphylococcus aureus [7], 2 µg/mL (≈ 3.87 µM); in the assay on Staphylococcus aureus [8], 2 µg/mL (≈ 3.87 µM).

Regarding `COc1ccc(C=C2OC(=O)C=C2c2cc(Br)c(O)c(Br)c2)cc1` [RUBROLIDE P], the MIC result in the assay with Klebsiella pneumoniae, in the assay with Salmonella typhimurium and in the assay on Escherichia coli was “inactive” each time. Moreover, the MIC was over 50 µg/mL against Staphylococcus aureus [9] (ATCC 6538, 24 h); 50 µg/mL (≈ 111 µM) in [10] (ATCC 12228, 24 h); 6.3 µg/mL (≈ 13.9 µM) against Kocuria rhizophila (ATCC 9341, 24 h); 50 µg/mL (≈ 111 µM) against Bacillus subtilis (ATCC 6633, 24 h); over 32 µg/mL in the assay with Staphylococcus aureus [1]; over 32 µg/mL with Staphylococcus aureus [2]. Moreover, the MIC with Staphylococcus aureus [3], in the assay with Staphylococcus aureus [4], against Staphylococcus aureus [5], against Staphylococcus aureus [6], in the assay on Staphylococcus aureus [7] and in the assay with Staphylococcus aureus [8] was over 32 µg/mL throughout.

Turning to `CN[C@H](CC(C)C)C(=O)N[C@H]1C(=O)N[C@@H](CC(N)=O)C(=O)N[C@H]2C(=O)N[C@H]3C(=O)N[C@H](C(=O)N[C@H](C(=O)O)c4cc(O)cc(O)c4-c4cc3ccc4O)[C@H](O)c3ccc(c(Cl)c3)Oc3cc2cc(c3O[C@@H]2O[C@H](CO)[C@@H](O)[C@H](O)[C@H]2O[C@H]2C[C@](C)(N)[C@H](O)[C@H](C)O2)Oc2ccc(cc2Cl)[C@H]1O` [VANCOMYCIN], the MIC against Staphylococcus aureus [2] is 0.25 µg/mL (≈ 0.173 µM); with Staphylococcus aureus [3] it was under 0.13 µg/mL; with Staphylococcus aureus [4] it was 0.25 µg/mL (≈ 0.173 µM).

For the molecule GENTAMICIN, the MIC in the assay with Staphylococcus aureus [9] is under 0.02 µg/mL; in assay [10], under 0.02 µg/mL; in the assay on Kocuria rhizophila, 1.6 µg/mL; in the assay on Bacillus subtilis, 0.05 µg/mL.

What is called MIC is the smallest concentration in the dilution series that meets the test's criterion for growth inhibition.
